# Laboratory results from ChEMBL document CHEMBL1129536, “Nucleoside analogs. 14. The synthesis of antitumor activity in mice of molecular combinations of 5-fluorouracil and N-(2-Chloroethyl)-N-nitrosourea moieties separated by a three-carbon chain” (1996).
# Legend:
# MAC13 [1] = test: Antitumor effect against MAC13 Tumors was determined by the percent of mean weight of treated tumors to mean weight of control tumors by arachis oil at dose 150 mg/kg; type: functional, Mus musculus
# Outline: (§1)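 MAC 13 tumors were grown in mice. Two days after transplantation, at about 2 mm³, mice were allocated by restricted randomization. Compounds were made up fresh and given ip at 0.1 mL/10 g body weight. Tumor weight was measured 21 days later, and T/C % was the mean treated tumor weight over the mean control weight; deaths among treated mice were recorded.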
# MAC13 [2] = test: Antitumor effect against MAC13 Tumors was determined by no. deaths/treated of mice by arachis oil at dose 150 mg/kg; no of deaths/treated 0/5; type: functional, Mus musculus
# Mus musculus [3] = test: Antitumor effect against Colon 38 Adenocarcinoma was determined by the percent of median tumor volume of treated animals to median tumor volume of control animals by saline at dose 100 mg/kg; type: functional
# Outline: (§2)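 Colon 38 adenocarcinoma, serially maintained in C57Bl/6 mice, was implanted as 3 mm × 3 mm fragments sc in B6D2F1 mice (19-22 g) on day 0. Compounds were made fresh on the day of injection, either dissolved in saline (0.9% NaCl) or suspended in saline with Tween 80 […], and given ip. T/C was the median tumor volume of treated over untreated controls; T/C <42% counted as activity.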
# MAC15A [4] = test: Antitumor effect against MAC15A Tumors was determined by the percent of median survival times of treated animals to median survival times of control animals by arachis oil at dose 100 mg/kg; conditions: Mus musculus
# MAC13 [5] = test: Antitumor effect against MAC13 Tumors was determined by the percent of mean weight of treated tumors to mean weight of control tumors by arachis oil at dose 100 mg/kg; type: functional, Mus musculus; outline: as §1
# Mus musculus [6] = test: Antitumor effect against Colon 38 Adenocarcinoma was determined by the percent of median tumor volume of treated animals to median tumor volume of control animals by saline/Tween 80(9/1) at dose 50 mg/kg; type: functional; outline: as §2
# MAC13 [7] = test: Antitumor effect against MAC13 Tumors was determined by no. deaths/treated of mice by arachis oil at dose 100 mg/kg; no of deaths/treated 0/5; type: functional, Mus musculus
# [8] = Antitumor effect against MCa Mammary Carcinoma was determined by the percent of median survival times of treated animals to median survival times of control animals by 10%DMSO/water at dose 150 mg/kg; type: functional, Mus musculus
# MAC13 [9] = test: Antitumor effect against MAC13 Tumors was determined by no. deaths/treated of mice by 10% ethanol/arachis oil at dose 100 mg/kg; no of deaths/treated 0/5; type: functional, Mus musculus
# MAC15A [10] = test: Antitumor effect against MAC15A Tumors was determined by the percent of median survival times of treated animals to median survival times of control animals by 10% ethanol/arachis oil at dose 100 mg/kg; conditions: Mus musculus
# MAC13 [11] = test: Antitumor effect against MAC13 Tumors was determined by the percent of mean weight of treated tumors to mean weight of control tumors by 10% ethanol/arachis oilat dose 100 mg/kg; type: functional, Mus musculus; outline: as §1
# MAC13 [12] = test: Antitumor effect against MAC13 Tumors was determined by the percent of mean weight of treated tumors to mean weight of control tumors by arachis oil at dose 200 mg/kg; type: functional, Mus musculus; outline: as §1
# MAC13 [13] = test: Antitumor effect against MAC13 Tumors was determined by no. deaths/treated of mice by arachis oil at dose 200 mg/kg; no of deaths/treated 0/10; type: functional, Mus musculus
# MAC15A [14] = test: Antitumor effect against MAC15A Tumors was determined by the percent of median survival times of treated animals to median survival times of control animals by arachis oil at dose 200 mg/kg; conditions: Mus musculus
# [15] = Antitumor effect against MCa Mammary Carcinoma was determined by the percent of median survival times of treated animals to median survival times of control animals by 10%DMSO/water at dose 100 mg/kg; type: functional, Mus musculus
# MAC13 [16] = test: Antitumor effect against MAC13 Tumors was determined by the percent of mean weight of treated tumors to mean weight of control tumors by arachis oil at dose 135 mg/kg; type: functional, Mus musculus; outline: as §1
# MAC15A [17] = test: Antitumor effect against MAC15A Tumors was determined by the percent of median survival times of treated animals to median survival times of control animals by arachis oil at dose 90 mg/kg; conditions: Mus musculus
# MAC13 [18] = test: Antitumor effect against MAC13 Tumors was determined by no. deaths/treated of mice by arachis oil at dose 135 mg/kg; no of deaths/treated 0/5; type: functional, Mus musculus
# [19] = Antitumor effect against MCa Mammary Carcinoma was determined by the percent of median survival times of treated animals to median survival times of control animals by 10%DMSO/water at dose 80 mg/kg; type: functional, Mus musculus
# MAC13 [20] = test: Antitumor effect against MAC13 Tumors was determined by the percent of mean weight of treated tumors to mean weight of control tumors by arachis oil at dose 31.25 mg/kg; type: functional, Mus musculus
# MAC15A [21] = test: Antitumor effect against MAC15A Tumors was determined by the percent of median survival times of treated animals to median survival times of control animals by arachis oil at dose 62.5 mg/kg; conditions: Mus musculus
# MAC13 [22] = test: Antitumor effect against MAC13 Tumors was determined by no. deaths/treated of mice by arachis oil at dose 31.25 mg/kg; no of deaths/treated 0/10; type: functional, Mus musculus
# [23] = Antitumor effect against MCa Mammary Carcinoma was determined by the percent of median survival times of treated animals to median survival times of control animals by 10%DMSO/water at dose 60 mg/kg; type: functional, Mus musculus
# Mus musculus [24] = test: Antitumor effect against Colon 38 Adenocarcinoma was determined by the percent of median tumor volume of treated animals to median tumor volume of control animals by saline/Tween 80(9/1) at dose 100 mg/kg; type: functional; outline: as §2
# MAC15A [25] = test: Antitumor effect against MAC15A Tumors was determined by the percent of median survival times of treated animals to median survival times of control animals by arachis oil at dose 300 mg/kg; conditions: Mus musculus
# MAC13 [26] = test: Antitumor effect against MAC13 Tumors was determined by no. deaths/treated of mice by arachis oil at dose 200 mg/kg; no of deaths/treated 0/5; type: functional, Mus musculus
# MAC13 [27] = test: Antitumor effect against MAC13 Tumors was determined by no. deaths/treated of mice by 10% DMSO/arachis oil at dose 100 mg/kg; no of deaths/treated 0/5; type: functional, Mus musculus
# MAC15A [28] = test: Antitumor effect against MAC15A Tumors was determined by the percent of median survival times of treated animals to median survival times of control animals by 10% DMSO/arachis oil at dose 100 mg/kg; conditions: Mus musculus
# MAC13 [29] = test: Antitumor effect against MAC13 Tumors was determined by the percent of mean weight of treated tumors to mean weight of control tumors by 10% DMSO/arachis oil at dose 100 mg/kg; type: functional, Mus musculus; outline: as §1
# MAC15A [30] = test: Antitumor effect against MAC15A Tumors was determined by the percent of median survival times of treated animals to median survival times of control animals by 10% DMSO/arachis oil at dose 200 mg/kg; conditions: Mus musculus
# Mus musculus [31] = test: Antitumor effect against Colon 38 Adenocarcinoma was determined by the percent of median tumor volume of treated animals to median tumor volume of control animals by saline/Tween 80(9/1)at dose 100 mg/kg; type: functional; outline: as §2
# MAC13 [32] = test: Antitumor effect against MAC13 Tumors was determined by the percent of mean weight of treated tumors to mean weight of control tumors by arachis oil at dose 50 mg/kg; type: functional, Mus musculus
# MAC13 [33] = test: Antitumor effect against MAC13 Tumors was determined by no. deaths/treated of mice by arachis oil at dose 50 mg/kg; no of deaths/treated 0/5; type: functional, Mus musculus
# MAC15A [34] = test: Antitumor effect against MAC15A Tumors was determined by the percent of median survival times of treated animals to median survival times of control animals by arachis oil at dose 50 mg/kg; conditions: Mus musculus
# Mus musculus [35] = test: Antitumor effect against Colon 38 Adenocarcinoma was determined by the percent of median tumor volume of treated animals to median tumor volume of control animals by saline at dose 50 mg/kg; type: functional
# MAC13 [36] = test: Antitumor effect against MAC13 Tumors was determined by no. deaths/treated of mice by 10% ethanol/arachis oil at dose 20 mg/kg; no of deaths/treated 0/5; type: functional, Mus musculus
# MAC15A [37] = test: Antitumor effect against MAC15A Tumors was determined by the percent of median survival times of treated animals to median survival times of control animals by saline at dose 20 mg/kg; conditions: Mus musculus
# MAC13 [38] = test: Antitumor effect against MAC13 Tumors was determined by the percent of mean weight of treated tumors to mean weight of control tumors by 10% ethanol/arachis oil at dose 20 mg/kg; type: functional, Mus musculus; outline: as §1
smiles,measurement,setting,value
COC(CCNC(=O)N(CCCl)N=O)n1cc(F)c(=O)[nH]c1=O (stereo not given),T/C,MAC13 [1],0.8%
same,No. deaths/treated,MAC13 [2],0
same,T/C,Mus musculus [3],47%
same,T/C,MAC15A [4],233%
O=NN(CCCl)C(=O)NCCOC(CCO)n1cc(F)c(=O)[nH]c1=O (stereo not given),T/C,MAC13 [5],27%
same,T/C,Mus musculus [6],68%
same,No. deaths/treated,MAC13 [7],0
same,T/C,MAC15A [4],136%
O=NN(CCCl)C(=O)NCCC(OCCO)n1cc(F)c(=O)[nH]c1=O (stereo not given),T/C,[8],168%
same,No. deaths/treated,MAC13 [9],0
same,T/C,MAC15A [10],233%
same,T/C,MAC13 [11],23%
O=NN(CCCl)C(=O)NCCOC(CCNC(=O)c1ccccc1C(=O)O)n1cc(F)c(=O)[nH]c1=O (stereo not given),T/C,MAC13 [12],103%
same,No. deaths/treated,MAC13 [13],0
same,T/C,MAC15A [14],148%
same,T/C,[15],121%
CSC(CCNC(=O)N(CCCl)N=O)n1cc(F)c(=O)[nH]c1=O (stereo not given),T/C,MAC13 [16],0%
same,T/C,MAC15A [17],200%
same,No. deaths/treated,MAC13 [18],0
same,T/C,Mus musculus [3],63%
same,T/C,[19],195%
CSC(CNC(=O)N(CCCl)N=O)n1cc(F)c(=O)[nH]c1=O (stereo not given),T/C,MAC13 [20],122%
same,T/C,MAC15A [21],156%
same,No. deaths/treated,MAC13 [22],0
same,T/C,Mus musculus [3],0%
same,T/C,[23],189%
CC(C)(C)OC(CCNC(=O)N(CCCl)N=O)n1cc(F)c(=O)[nH]c1=O (stereo not given),T/C,MAC13 [12],1%
same,T/C,Mus musculus [24],42%
same,T/C,MAC15A [25],280%
same,No. deaths/treated,MAC13 [26],0
COC(CCNC(=O)N(CCCl)N=O)n1c(=O)[nH]cc(F)c1=O (stereo not given),No. deaths/treated,MAC13 [27],0
same,T/C,MAC15A [28],360%
same,T/C,MAC13 [29],1%
O=NN(CCCl)C(=O)NCCC(SCC(=O)O)n1cc(F)c(=O)[nH]c1=O (stereo not given),T/C,MAC13 [12],31%
same,T/C,MAC15A [30],275%
same,No. deaths/treated,MAC13 [26],0
same,T/C,Mus musculus [31],0%
COC(CNC(=O)N(CCCl)N=O)n1cc(F)c(=O)[nH]c1=O (stereo not given),T/C,MAC13 [32],7%
same,No. deaths/treated,MAC13 [33],0
same,T/C,[15],311%
same,T/C,Mus musculus [3],38%
same,T/C,MAC15A [34],200%
COC(CCNC(=O)N(CCCl)N=O)n1c(=O)cc[nH]c1=O (stereo not given),No. deaths/treated,MAC13 [27],0
same,T/C,MAC15A [28],200%
same,T/C,MAC13 [29],43%
COC(CNC(=O)N(CCCl)N=O)n1c(=O)[nH]cc(F)c1=O (stereo not given),T/C,Mus musculus [35],17%
same,T/C,MAC13 [32],11%
same,No. deaths/treated,MAC13 [33],0
same,T/C,MAC15A [4],>850%
CC1CCC(NC(=O)N(CCCl)N=O)CC1 (stereo not given) [SEMUSTINE],No. deaths/treated,MAC13 [36],0
same,T/C,MAC15A [37],154%
same,T/C,MAC13 [38],8%
O=NN(CCCl)C(=O)NCCC(n1cc(F)c(=O)[nH]c1=O)n1c(=O)[nH]cc(F)c1=O (stereo not given),No. deaths/treated,MAC13 [27],0
same,T/C,MAC15A [28],182%
same,T/C,MAC13 [29],87%
